These results are taken from ChEMBL document CHEMBL4480447, “Acrotrione: An Oxidized Xanthene from the Roots of Acronychia pubescens” (J Nat Prod, 2019).

Data set [1] relates to Plasmodium falciparum. Nature of the data set: Antiplasmodial activity against drug-resistant Plasmodium falciparum Dd2 ring stage forms assessed as inhibition of parasite growth after 72 hrs by DAPI staining-based confocal microscopic analysis. The format is functional, organism-based. Particulars: Dd2, 72 h. The method, boiled down:
(§1)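 Compounds from 10 mM DMSO stocks, 16-point dose-response, 40 μM to 0.4 nM final. Incubation 72 h at 37 °C, 90% N2/5% CO2/5% O2. DAPI stain, confocal imaging. Percent inhibition normalized to puromycin 5 μM and 0.4% DMSO controls; IC50 by four-parameter logistic fit.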

Data set [2] concerns Plasmodium falciparum. Nature of the data set: Antiplasmodial activity against drug-sensitive Plasmodium falciparum 3D7 ring stage forms assessed as inhibition of parasite growth after 72 hrs by DAPI staining-based confocal microscopic analysis. The format is functional, organism-based. Conditions: 3D7, 72 h.
Data set [3] in a line: Selectivity ratio of IC50 for Plasmodium falciparum Dd2 ring stage forms to IC50 for Plasmodium falciparum 3D7 ring stage forms. It is filed as functional. The method, boiled down:
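Sixteen-point dose-response, 40 μM to 0.4 nM final. Fit is four-parameter logistic on percent inhibition normalized to puromycin (5 μM) and 0.4% DMSO. Ratio is Dd2 IC50 over 3D7 IC50.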

The nature of data set [4]: Cytotoxicity against HEK293 cells assessed as growth inhibition after 72 hrs by resazurin dye-based fluorescence assay relative to control. The format is cell-based. Set-up: concentration or dose not given beside the values. Particulars: human, read-out: GI. The gist of the method: (§2)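 HEK293 cells kept in DMEM with 10% FBS. Exposed to compound for 72 h at 37 °C, 5% CO2; 16-point dose-response, 40 μM to 0.4 nM final, three concentrations per log, from 10 mM DMSO stocks. Medium then replaced with 44 μM resazurin; fluorescence read after 5−6 h (ex/em 530/595 nm). Data normalized to puromycin (5 μM) and 0.4% DMSO controls; IC50 from four-parameter logistic fit.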

In data set [5] the test system is Plasmodium falciparum. Nature of the data set: Antiplasmodial activity against drug-resistant Plasmodium falciparum Dd2 ring stage forms assessed as inhibition of parasite growth at 40 uM after 72 hrs by DAPI staining-based confocal microscopic analysis. It is filed as functional. Particulars: Dd2, 72 h, read-out: GI. The gist of the method:
as §1

The test system of data set [6] is Plasmodium falciparum. Nature of the data set: Antiplasmodial activity against drug-sensitive Plasmodium falciparum 3D7 ring stage forms assessed as inhibition of parasite growth at 40 uM after 72 hrs by DAPI staining-based confocal microscopic analysis. The format is functional. Particulars: 3D7, 72 h, read-out: GI. The method, boiled down:
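Exposed to compound for 72 h at 37 °C under 90% N2/5% CO2/5% O2. DAPI staining followed by confocal imaging. Percent inhibition normalized to puromycin (5 μM) and 0.4% DMSO controls.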

Data set [7] relates to HEK293. Nature of the data set: Cytotoxicity against HEK293 cells after 72 hrs by resazurin dye-based fluorescence assay. The format is cell-based. Particulars: Homo sapiens, HEK293, 72 h. The method, boiled down:
as §2
For orientation: Alamar Blue is a resazurin reagent that responds to reducing activity.

Data set [8] is described as follows: Selectivity index, ratio of IC50 for HEK293 cells to IC50 for drug-sensitive Plasmodium falciparum 3D7 ring stage forms. It is filed as toxicity. Conditions: human; read-out: Ratio IC50.

The term IC50 denotes the point on the concentration scale where inhibition reaches its midpoint. Consider `COc1c(CC=C(C)C)c2c(c(O)c1C(C)=O)[C@H](CC(C)C)[C@H]1C(=O)C(C(C)=O)=C3O[C@@H](C(C)(C)O)C[C@@]3(O)[C@@]1(O)O2`, for which the IC50 was 4700 nM in data set [1] and 2700 nM in data set [2]. Moreover, the “Ratio IC50” value in data set [3] is recorded as 1.7. The inhibition at 72 h in data set [4] came out at 80.7%.

Consider `COc1c(CC=C(C)C)c(O)cc(O)c1C(C)=O`, for which the IC50 came to 3100 nM in data set [1] and 1800 nM in data set [2]. In addition, the “Ratio IC50” value in data set [3] is listed as 1.7. For the same molecule, the inhibition at 72 h in data set [4] worked out at 79.1%.

With `COc1c(CC=C(C)C)c(O)c(C=O)c(O)c1C(C)=O` [ACRONYCULATIN A], the values for the inhibition of growth at 40 µM in data set [5] and in data set [6] were 19.8% and 37.5%, respectively. The inhibition at 72 h in data set [4] was found to be 7.4%.

Consider `C[C@H]1[C@@H](O)O[C@@H]2O[C@@]3(C)CC[C@H]4[C@H](C)CC[C@@H]1[C@@]24OO3` [ARTENIMOL], for which the “Ratio IC50” value in data set [3] is reported as 1.8. The inhibition at 72 h in data set [4] turned out to be 41.1%.

Turning to `C[C@H]1[C@H](OC(=O)CCC(=O)O)O[C@@H]2O[C@@]3(C)CC[C@H]4[C@H](C)CC[C@@H]1[C@@]24OO3` [ARTESUNATE], in data set [1], the IC50 is 3.3 nM. The inhibition at 72 h in data set [4] amounted to 62.5%.

For `CCN(CC)CCCC(C)Nc1ccnc2cc(Cl)ccc12` (stereo not drawn) [CHLOROQUINE], the inhibition at 72 h in data set [4] was determined as 53.2%.

As for `COc1ccc(C[C@H](N)C(=O)N[C@H]2[C@@H](O)[C@H](n3cnc4c(N(C)C)ncnc43)O[C@@H]2CO)cc1` [PUROMYCIN], the half-inhibitory concentration (IC50) was 74.7 nM in data set [1], 694 nM in data set [7] and 70.2 nM in data set [2]. Also, in data set [3], the “Ratio IC50” value is on record as 1.1. Further, in data set [8], the selectivity ratio came out at 9.9.

Turning to `CCc1nc(N)nc(N)c1-c1ccc(Cl)cc1` [PYRIMETHAMINE], in data set [2], the half-inhibitory concentration (IC50) came out at 7.7 nM. Moreover, the inhibition at 72 h in data set [4] amounted to 52%.

Take `COc1ccc2nc3cc(Cl)ccc3c(Nc3cc(CN4CCCC4)c(O)c(CN4CCCC4)c3)c2n1` [PYRONARIDINE]: the IC50 in data set [1] was 11 nM; in data set [7] it was 1990 nM; in data set [2], 8.2 nM. The “Ratio IC50” value in data set [3] was 1.3. Moreover, the selectivity ratio in data set [8] was 246.
